pIC50: −log10 of the molar value. Active and inactive are the calls of the source. The calls are words filed in the database; no cut-off is given here.
Experiments:
[1] = target: Eukaryotic translation initiation factor 4B (Homo sapiens) (UniProt P23588); assay: Inhibition of eIF4B interaction with mRNA cap structure in presence of 0.6 mM m7GDP at 50 uM by chemical cross-linking assay
Outline: (§1)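 Oxidized ³²P cap-labelled CAT mRNA was chemically cross-linked in reactions with 0.9 mM ATP. Protein sources were 1 µg recombinant eIF4A_I, 0.7 µg native eIF4F, or an initiation factor preparation. Competitors were 0.6 mM m⁷GDP or GDP; compound was 50 µM. Samples were RNase A-treated, resolved by SDS-PAGE, and autoradiographed.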

HeLa [2] = assay: Inhibition of RNA synthesis in human HeLa cells assessed as [3H] Uridine incorporation at 1 uM by scintillation counting; assay type: functional, cell-based
[3] = Inhibition of DED1-mediated helicase activity by helicase assay
Outline: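 Helicase assay used the RNA-1/11 duplex with 25 nM Ded1p and 1 mM ATP. Products were separated on gels, dried, and exposed to film at -80 °C for 12 h.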

[4] = target: Eukaryotic initiation factor 4A-I (Mus musculus) (UniProt P60843); assay: Inhibition of eIF4A-mediated cap-dependent protein synthesis in Swiss mouse Krebs2 extract transfected with FF-HCV-Ren mRNA in presence of recombinant eIF4AIf by [35S]methionine metabolic labeling study
Outline: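 Krebs-2 translation programmed with FF-HCV-Ren mRNA at 5 µg ml⁻¹ mRNA and 100 mM K⁺ final. Conditions were 0.4 µM compound or 0.004% DMSO, with or without 2.2 µM recombinant eIF4A_If. [³⁵S]methionine products were resolved by SDS-PAGE and autoradiographed. Translational efficiency was taken relative to luciferase from vehicle controls. Three experiments; s.e.m.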

Nucleic Acid [5] = assay: Inhibition of PTV-1 IRES-mediated translation in Swiss mouse Krebs2 extract transfected with bicistronic mRNA by [35S]methionine metabolic labeling study; details: Porcine teschovirus 1
Outline: (§2)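 In vitro translation in Krebs-2 extracts programmed with capped bicistronic transcripts at 5 µg ml⁻¹ mRNA and 100 mM K⁺ final. Firefly and renilla luciferase activities read by luminometer. Alternatively, [³⁵S]methionine-labelled products were run on 10% SDS gels and autoradiographed. Control reactions held the same final DMSO level as the compound reactions.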

[6] = target: Eukaryotic translation initiation factor 4E (Homo sapiens) (UniProt P06730); assay: Inhibition of eIF4E interaction with mRNA cap structure in presence of 0.6 mM m7 GDP at 50 uM by chemical cross-linking assay; outline: as §1
[7] = target: Eukaryotic translation initiation factor 4E (Homo sapiens) (UniProt P06730); assay: Inhibition of eIF4E RNA binding activity in presence of 0.6 mM m7GDP at 50 uM; outline: as §1
[8] = target: Eukaryotic initiation factor 4A-I (Homo sapiens) (UniProt P60842); assay: Induction of eIF4A to [alpha-32P]ATP cross linking relative to control
Outline: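 [α-³²P]ATP (2.5 µCi) was UV cross-linked to 1 µg recombinant eIF4A_I or 0.7 µg native eIF4F, with 0.5% DMSO or 50 µM compound. Samples were run on SDS-PAGE and autoradiographed at -70 °C for 12 h. Four experiments.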

Escherichia coli = assay: Inhibition of eIF4A-mediated cap-dependent protein synthesis in Escherichia coli S30 extract transfected with FF-HCV-Ren mRNA at 50 uM by [35S]methionine metabolic labeling study
[9] = target: Eukaryotic initiation factor 4A-I (Mus musculus) (UniProt P60843); assay: Inhibition of eIF4A-mediated cap-dependent translation in Swiss mouse Krebs2 extract transfected with bicistronic mRNA by [35S]methionine metabolic labeling study; outline: as §2
HeLa [10] = assay: Inhibition of protein synthesis in human HeLa cells at 1 uM by [35S]methionine metabolic labeling study; assay type: functional, cell-based
Nucleic Acid [11] = assay: Inhibition of polio virus IRES-mediated translation in Swiss mouse Krebs2 extract transfected with bicistronic mRNA by [35S]methionine metabolic labeling study; details: Enterovirus C; outline: as §2
[12] = target: Eukaryotic initiation factor 4A-I (Homo sapiens) (UniProt P60842); assay: Inhibition of eIF4A interaction with mRNA cap structure in presence of 0.6 mM m7 GDP at 50 uM by chemical cross-linking assay; outline: as §1
[13] = target: Eukaryotic initiation factor 4A (Triticum aestivum) (UniProt P41378); assay: Inhibition of eIF4A-mediated cap-dependent protein synthesis in wheat germ extract transfected with FF-HCV-Ren mRNA by [35S]methionine metabolic labeling study
Outline: (§3)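 Rabbit reticulocyte lysate or wheat germ extract translations were run to kit instructions. Control reactions carried the same final DMSO concentration as the compound-containing reactions.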

[14] = target: Eukaryotic initiation factor 4A-I (Homo sapiens) (UniProt P60842); assay: Inhibition of eIF4A RNA binding activity in presence of 0.6 mM m7GDP at 50 uM; outline: as §1
[15] = target: Eukaryotic initiation factor 4A-I (Homo sapiens) (UniProt P60842); assay: Inhibition of eIF4A binding to 32p cap-labeled mRNA at 50 uM; outline: as §1
Nucleic Acid [16] = assay: Inhibition of EMCV IRES-mediated translation in Swiss mouse Krebs2 extract transfected with bicistronic mRNA by [35S]methionine metabolic labeling study; details: Encephalomyocarditis virus; outline: as §2
HeLa [17] = assay: Growth inhibition of human HeLa cells at 80 nM after 24 hrs; assay type: functional, cell-based
HeLa [18] = assay: Inhibition of protein synthesis in human HeLa cells at 1 uM after 60 mins by [35S]methionine metabolic labeling study; assay type: functional, cell-based
[19] = target: Eukaryotic initiation factor 4A-I (Homo sapiens) (UniProt P60842); assay: Inhibition of eIF4A-mediated helicase activity by helicase assay
Outline: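 Helicase assay used the RNA-1/11 duplex with 0.4 µM recombinant eIF4A_I and 1 mM ATP. Products were separated on gels, dried, and exposed to film at -80 °C for 12 h.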

HeLa [20] = assay: Inhibition of DNA synthesis in human HeLa cells assessed as [3H] thymidine incorporation at 1 uM by scintillation counting; assay type: functional, cell-based
[21] = tested on: Internal ribosome entry site (IRES); assay: Inhibition of HCV IRES-mediated protein synthesis in FF-HCV-Ren mRNA transfected Swiss mouse Krebs2 cell extract at 50 uM by [35S]methionine metabolic labeling study; details: Hepacivirus hominis; outline: as §2
Nucleic Acid [22] = assay: Inhibition of CrPV IRES-mediated translation in Swiss mouse Krebs2 extract transfected with bicistronic mRNA by [35S]methionine metabolic labeling study; outline: as §2
Triticum aestivum = assay: Inhibition of 48S ribosome complex formation in wheat germ extract in presence of 1 mM GMP-PNP assessed as increase in unbound mRNA at 50 uM; assay type: functional
Outline: (§4)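 ³²P-labelled CAT mRNA was incubated 10 min in wheat germ extract or rabbit reticulocyte lysate. Additions were 600 µM cycloheximide, 1 mM GMP-PNP, and 50 µM compound or vehicle. Mixtures were sedimented through 10–30% glycerol gradients at 200,000g for 3.5 h. Fraction radioactivity was measured by scintillation counting.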

HeLa [23] = assay: Inhibition of protein synthesis in human HeLa cells after 50 mins by [35S]methionine metabolic labeling study; assay type: functional, cell-based
[24] = target: Eukaryotic initiation factor 4A-I (Oryctolagus cuniculus) (UniProt P29562); assay: Inhibition of eIF4A-mediated cap-dependent protein synthesis in rabbit reticulocyte lysate transfected with FF-HCV-Ren mRNA by [35S]methionine metabolic labeling study; outline: as §3
HeLa [25] = assay: Disruption of polyribosmes in human HeLa cells at 1 uM after 20 mins; assay type: functional, cell-based
[26] = target: Eukaryotic initiation factor 4A-I (Homo sapiens) (UniProt P60842); assay: Inhibition of eIF4A RNA-dependent ATPase activity assessed as rate of ATP hydrolysis
Outline: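 Recombinant murine eIF4A_I (4.5 µg) was expressed in E. coli BL21(DE3) and purified by Ni-NTA and Q-Sepharose. It was incubated with 1 µM [γ-³²P]ATP and 2.5 µM poly(U). Hydrolysis was quantified by phosphorimager. Rate was plotted against compound concentration relative to 0.5% DMSO.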

Oryctolagus cuniculus = species on record: Oryctolagus cuniculus; assay: Inhibition of 80S ribosome complex formation in rabbit reticulocyte lysate in presence of 600 uM cyclohexamide assessed as increase in unbound mRNA at 50 uM; assay type: functional; outline: as §4
[27] = target: Eukaryotic initiation factor 4A-I (Mus musculus, UniProt P60843); assay: Inhibition of eIF4A-mediated cap-dependent protein synthesis in FF-HCV-Ren mRNA transfected Swiss mouse Krebs2 cell extract by [35S]methionine metabolic labeling study
Outline: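 Cell-free translation in Krebs-2 extracts programmed with capped bicistronic FF-HCV-Ren transcript: cap-dependent firefly cistron, HCV IRES-driven renilla cistron. Final mRNA 5 µg ml⁻¹, K⁺ 100 mM, compound titrated. Controls carry a matched final DMSO level. Products labeled with [³⁵S]methionine, separated by 10% SDS-PAGE, and autoradiographed. Luciferase activities are read by luminometer and expressed relative to vehicle reactions.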

Eukaryotic initiation factor 4A-I (Homo sapiens), sequence (P60842 whole entry): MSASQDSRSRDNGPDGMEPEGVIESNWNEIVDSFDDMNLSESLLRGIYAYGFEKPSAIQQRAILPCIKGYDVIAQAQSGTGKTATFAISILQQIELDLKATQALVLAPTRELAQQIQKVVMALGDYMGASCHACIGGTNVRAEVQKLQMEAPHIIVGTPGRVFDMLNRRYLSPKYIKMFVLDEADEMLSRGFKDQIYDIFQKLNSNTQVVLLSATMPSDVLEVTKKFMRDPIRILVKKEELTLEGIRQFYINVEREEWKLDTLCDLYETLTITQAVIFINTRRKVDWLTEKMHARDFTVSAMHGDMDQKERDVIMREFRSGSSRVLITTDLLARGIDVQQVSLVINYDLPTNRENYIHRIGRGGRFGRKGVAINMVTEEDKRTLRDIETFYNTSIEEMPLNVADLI
Eukaryotic translation initiation factor 4E (Homo sapiens), sequence (P06730 whole entry): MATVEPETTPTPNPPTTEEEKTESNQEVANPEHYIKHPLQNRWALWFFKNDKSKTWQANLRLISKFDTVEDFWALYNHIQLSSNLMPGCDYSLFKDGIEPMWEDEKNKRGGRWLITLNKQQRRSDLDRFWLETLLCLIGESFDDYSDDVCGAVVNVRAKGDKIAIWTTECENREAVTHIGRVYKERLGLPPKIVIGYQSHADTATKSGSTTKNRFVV
Eukaryotic initiation factor 4A-I (Mus musculus), sequence (P60843 whole entry): as the sequence (P60842 whole entry) above
Eukaryotic initiation factor 4A-I, sequence (P60843 whole entry): as the sequence (P60842 whole entry) above
Eukaryotic translation initiation factor 4B (Homo sapiens), sequence (P23588 whole entry): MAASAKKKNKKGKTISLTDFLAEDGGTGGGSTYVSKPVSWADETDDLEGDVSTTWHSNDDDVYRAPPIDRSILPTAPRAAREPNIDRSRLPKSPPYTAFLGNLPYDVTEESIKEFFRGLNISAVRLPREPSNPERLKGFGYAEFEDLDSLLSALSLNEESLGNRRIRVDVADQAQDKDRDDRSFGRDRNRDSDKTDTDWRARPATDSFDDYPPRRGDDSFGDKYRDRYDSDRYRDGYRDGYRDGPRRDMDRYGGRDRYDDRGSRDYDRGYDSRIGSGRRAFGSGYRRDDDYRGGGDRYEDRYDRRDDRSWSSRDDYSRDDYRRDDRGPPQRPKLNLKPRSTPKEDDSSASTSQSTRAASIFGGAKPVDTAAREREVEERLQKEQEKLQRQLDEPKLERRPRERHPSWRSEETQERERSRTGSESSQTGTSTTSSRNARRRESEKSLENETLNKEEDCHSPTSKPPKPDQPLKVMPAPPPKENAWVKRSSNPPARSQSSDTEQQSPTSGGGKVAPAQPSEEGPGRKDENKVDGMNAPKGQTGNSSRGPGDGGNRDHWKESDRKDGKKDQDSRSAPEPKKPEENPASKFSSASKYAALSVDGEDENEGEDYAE
Eukaryotic initiation factor 4A (Triticum aestivum), sequence (P41378 whole entry): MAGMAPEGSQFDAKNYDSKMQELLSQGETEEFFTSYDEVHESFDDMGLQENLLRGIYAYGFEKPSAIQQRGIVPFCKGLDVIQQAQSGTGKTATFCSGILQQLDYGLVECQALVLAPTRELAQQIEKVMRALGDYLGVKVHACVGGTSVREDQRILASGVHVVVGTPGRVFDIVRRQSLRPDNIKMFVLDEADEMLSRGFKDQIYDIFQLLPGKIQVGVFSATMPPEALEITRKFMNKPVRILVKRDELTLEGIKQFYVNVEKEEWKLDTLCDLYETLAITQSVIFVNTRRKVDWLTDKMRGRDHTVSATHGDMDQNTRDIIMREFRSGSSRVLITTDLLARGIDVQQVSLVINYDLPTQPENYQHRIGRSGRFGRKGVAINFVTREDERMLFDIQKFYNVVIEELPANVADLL
Eukaryotic initiation factor 4A-I (Oryctolagus cuniculus), sequence (P29562 whole entry): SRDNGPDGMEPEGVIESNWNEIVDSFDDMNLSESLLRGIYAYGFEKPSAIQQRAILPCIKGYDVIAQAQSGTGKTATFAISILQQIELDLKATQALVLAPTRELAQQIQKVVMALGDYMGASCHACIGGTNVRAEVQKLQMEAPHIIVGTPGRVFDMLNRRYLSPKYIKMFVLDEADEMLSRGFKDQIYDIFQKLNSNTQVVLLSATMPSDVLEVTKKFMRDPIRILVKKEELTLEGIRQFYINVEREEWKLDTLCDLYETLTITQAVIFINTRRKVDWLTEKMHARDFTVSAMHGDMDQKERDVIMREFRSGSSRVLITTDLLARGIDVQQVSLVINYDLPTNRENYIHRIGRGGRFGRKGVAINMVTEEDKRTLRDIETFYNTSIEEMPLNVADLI

SMILES: C[C@H]1C[C@@]2(O[C@H]3C[C@H]4[C@@H]5CC[C@H]6C[C@H](O)CC[C@]6(C)[C@H]5[C@@H](O)C[C@]4(C)[C@H]3[C@@]2(C)O)OC1(C)C [HIPPURISTANOL]
- inhibition [1]: Active
- inhibition (HeLa [2]): Active
- inhibition [3]: inactive
- inhibition [4]: Active
- inhibition (Nucleic Acid [5]): Active
- inhibition [6]: inactive
- inhibition [7]: inactive
- fold change (FC) [8]: 2
- inhibition (Escherichia coli): Active
- inhibition [9]: Active
- inhibition (HeLa [10]): Active
- inhibition (Nucleic Acid [11]): Active
- inhibition [12]: Active
- inhibition [13]: Active
- inhibition [14]: Active
- inhibition [15]: Active
- inhibition (Nucleic Acid [16]): Active
- inhibition (HeLa [17]): Active
- inhibition (HeLa [18]): Active
- inhibition [19]: Active
- inhibition (HeLa [20]): Active
- inhibition [21]: inactive
- inhibition (Nucleic Acid [22]): inactive
- inhibition (Triticum aestivum): Active
- inhibition (HeLa [23]): Active
- inhibition [24]: Active
- inhibition (HeLa [25]): Active
- inhibition [26]: Active
- inhibition (Oryctolagus cuniculus): Active
- pIC50 [27]: 6.40

— ChEMBL document CHEMBL1221182, “Functional characterization of IRESes by an inhibitor of the RNA helicase eIF4A” (Nat Chem Biol, 2006)
